ChEMBL document CHEMBL4118256, “Second Generation of Mannich Base-Type Derivatives with in Vivo Activity against Trypanosoma cruzi” (J Med Chem, 2018)

Tested on: Trypanosoma cruzi
Assay: Trypanocidal activity against Trypanosoma cruzi MHOM/Pe/2011/Arequipa DTU 5 epimastigotes after 48 hrs by resazurin dye based assay
Type: functional, organism-based
Settings: MHOM/Pe/2011/Arequipa DTU 5, 48 h
Outline: (§1)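 Exponential-phase epimastigotes were seeded at 5×10^5 mL^-1 with compounds at 100–0.2 µM (DMSO 0.01% v/v) at 28 °C. After 48 h, resazurin was added for another 24 h. SDS was then added and absorbance read at 570 and 600 nm.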
In the case of O=C(CCN1CCN(c2ccc(C(F)(F)F)cc2)CC1)c1ccc(Cl)c(F)c1, the IC50 is reported as 27.6 µM.
In the case of COc1ccc(C(=O)CCN2CCN(c3ccc(F)cc3)CC2)cc1OC, the IC50 is reported as 154 µM.
For O=C(CCN1CCN(c2ccc([N+](=O)[O-])cc2)CC1)c1ccc(F)c(F)c1, the IC50 was 85.2 µM.
For COc1ccc(C(=O)CCN2CCN(Cc3cccc(C)c3)CC2)cc1OC, the IC50 was 19.4 µM.
In the case of COc1ccc(C(=O)CCN2CCN(Cc3ccccc3)CC2)cc1OC, the IC50 is reported as 29.5 µM.
In the case of Cc1ccc(C(=O)CCN2CCN(c3ccc(F)cc3)CC2)cc1, the IC50 is reported as 43.5 µM.
With O=C(CCN1CCN(c2ccc(Cl)cc2)CC1)c1ccc(F)c(F)c1 the IC50 was 15.4 µM.
In the case of O=C(CCN1CCN(c2ccc(Cl)cc2)CC1)c1ccc(OC(F)(F)F)cc1, the IC50 is reported as 42.2 µM.

Tested on: Trypanosoma cruzi
Assay: Trypanocidal activity against Trypanosoma cruzi IRHOD/CO/2008/SN3 DTU 1 epimastigotes after 48 hrs by resazurin dye based assay
Type: functional, organism-based
Settings: IRHOD/CO/2008/SN3 DTU 1, 48 h
Outline: as §1
Work on O=C(CCN1CCN(c2ccc(C(F)(F)F)cc2)CC1)c1ccc(Cl)c(F)c1 yielded an IC50 of 49.1 µM.
With COc1ccc(C(=O)CCN2CCN(c3ccc(F)cc3)CC2)cc1OC the IC50 was 61.5 µM.
With O=C(CCN1CCN(c2ccc([N+](=O)[O-])cc2)CC1)c1ccc(F)c(F)c1 the IC50 was 160 µM.
In the case of COc1ccc(C(=O)CCN2CCN(Cc3cccc(C)c3)CC2)cc1OC, the IC50 is reported as 24.1 µM.
With COc1ccc(C(=O)CCN2CCN(Cc3ccccc3)CC2)cc1OC the IC50 was 55.2 µM.
For Cc1ccc(C(=O)CCN2CCN(c3ccc(F)cc3)CC2)cc1, the IC50 was 78.8 µM.
In the case of O=C(CCN1CCN(c2ccc(Cl)cc2)CC1)c1ccc(F)c(F)c1, the IC50 is reported as 13.7 µM.
O=C(CCN1CCN(c2ccc(Cl)cc2)CC1)c1ccc(OC(F)(F)F)cc1 gave an IC50 of 34.1 µM.

Tested on: Trypanosoma cruzi
Assay: Trypanocidal activity against Trypanosoma cruzi TINF/CH/1956/Tulahuen DTU 6 epimastigotes after 48 hrs by resazurin dye based assay
Type: functional, organism-based
Settings: TINF/CH/1956/Tulahuen DTU 6, 48 h
Outline: as §1
O=C(CCN1CCN(c2ccc(C(F)(F)F)cc2)CC1)c1ccc(Cl)c(F)c1 gave an IC50 of 66.7 µM.
COc1ccc(C(=O)CCN2CCN(c3ccc(F)cc3)CC2)cc1OC showed an IC50 of 103 µM.
O=C(CCN1CCN(c2ccc([N+](=O)[O-])cc2)CC1)c1ccc(F)c(F)c1 showed an IC50 of 53.1 µM.
COc1ccc(C(=O)CCN2CCN(Cc3cccc(C)c3)CC2)cc1OC gave an IC50 of 28.4 µM.
Compound COc1ccc(C(=O)CCN2CCN(Cc3ccccc3)CC2)cc1OC has an IC50 of 46.2 µM.
Cc1ccc(C(=O)CCN2CCN(c3ccc(F)cc3)CC2)cc1 gave an IC50 of 25 µM.
O=C(CCN1CCN(c2ccc(Cl)cc2)CC1)c1ccc(F)c(F)c1 gave an IC50 of 46.2 µM.
O=C(CCN1CCN(c2ccc(Cl)cc2)CC1)c1ccc(OC(F)(F)F)cc1 showed an IC50 of 61.8 µM.

Tested on: Vero
Assay: Cytotoxicity against African green monkey Vero cells assessed as reduction in cell viability after 72 hrs by resazurin dye based assay
Settings: Chlorocebus sabaeus
Outline: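 Vero monkey kidney cells grown at 37 °C, 5 % CO2, in RPMI with 10 % heat-inactivated FBS. Seeded at 1.25 × 10^4 mL-1 with compound at 1000 to 1 µM (DMSO 0.01 % v/v). After 48 h, resazurin added for a further 24 h, then SDS. Absorbance read at 570/600 nm. IC50 from triplicates in four separate determinations.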
In the case of O=C(CCN1CCN(c2ccc(C(F)(F)F)cc2)CC1)c1ccc(Cl)c(F)c1, the IC50 is reported as 74.3 µM.
In the case of COc1ccc(C(=O)CCN2CCN(c3ccc(F)cc3)CC2)cc1OC, the IC50 is reported as 175 µM.
Compound O=C(CCN1CCN(c2ccc([N+](=O)[O-])cc2)CC1)c1ccc(F)c(F)c1 has an IC50 of 122 µM.
With COc1ccc(C(=O)CCN2CCN(Cc3cccc(C)c3)CC2)cc1OC the IC50 was 52 µM.
Compound COc1ccc(C(=O)CCN2CCN(Cc3ccccc3)CC2)cc1OC has an IC50 of 47.5 µM.
For Cc1ccc(C(=O)CCN2CCN(c3ccc(F)cc3)CC2)cc1, the IC50 was 55.4 µM.
O=C(CCN1CCN(c2ccc(Cl)cc2)CC1)c1ccc(F)c(F)c1 gave an IC50 of 86.2 µM.
Compound O=C(CCN1CCN(c2ccc(Cl)cc2)CC1)c1ccc(OC(F)(F)F)cc1 has an IC50 of 95.6 µM.

Tested on: not listed separately
Assay: Selectivity index, ratio of IC50 for African green monkey Vero cells to IC50 for Trypanosoma cruzi MHOM/Pe/2011/Arequipa DTU 5 epimastigotes
Type: toxicity
Settings: read-out: Ratio IC50
Outline: (§2)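 SI is Vero IC50 divided by the IC50 for the stated parasite form. For Vero cytotoxicity, cells were seeded at 1.25×10^4 mL^-1 with compounds at 1000–1 µM, incubated 48 h, then given resazurin for a further 24 h (72 h total), with absorbance read at 570/600 nm. Triplicate, four determinations.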
In the case of O=C(CCN1CCN(c2ccc(C(F)(F)F)cc2)CC1)c1ccc(Cl)c(F)c1, the selectivity ratio is reported as 2.7.
For COc1ccc(C(=O)CCN2CCN(c3ccc(F)cc3)CC2)cc1OC, the selectivity ratio was 1.1.
With O=C(CCN1CCN(c2ccc([N+](=O)[O-])cc2)CC1)c1ccc(F)c(F)c1 the selectivity ratio was 1.4.
In the case of COc1ccc(C(=O)CCN2CCN(Cc3cccc(C)c3)CC2)cc1OC, the selectivity ratio is reported as 2.7.
Work on COc1ccc(C(=O)CCN2CCN(Cc3ccccc3)CC2)cc1OC yielded a selectivity ratio of 1.6.
Cc1ccc(C(=O)CCN2CCN(c3ccc(F)cc3)CC2)cc1 showed a selectivity ratio of 1.3.
With O=C(CCN1CCN(c2ccc(Cl)cc2)CC1)c1ccc(F)c(F)c1 the selectivity ratio was 5.6.
O=C(CCN1CCN(c2ccc(Cl)cc2)CC1)c1ccc(OC(F)(F)F)cc1 gave a selectivity ratio of 2.3.

Tested on: not listed separately
Assay: Selectivity index, ratio of IC50 for African green monkey Vero cells to IC50 for Trypanosoma cruzi IRHOD/CO/2008/SN3 DTU 1 epimastigotes
Type: toxicity
Settings: read-out: Ratio IC50
Outline: as §2
O=C(CCN1CCN(c2ccc(C(F)(F)F)cc2)CC1)c1ccc(Cl)c(F)c1 showed a selectivity ratio of 1.5.
Work on COc1ccc(C(=O)CCN2CCN(c3ccc(F)cc3)CC2)cc1OC yielded a selectivity ratio of 2.8.
Compound O=C(CCN1CCN(c2ccc([N+](=O)[O-])cc2)CC1)c1ccc(F)c(F)c1 has a selectivity ratio of 0.8.
With COc1ccc(C(=O)CCN2CCN(Cc3cccc(C)c3)CC2)cc1OC the selectivity ratio was 2.2.
For COc1ccc(C(=O)CCN2CCN(Cc3ccccc3)CC2)cc1OC, the selectivity ratio was 0.9.
Cc1ccc(C(=O)CCN2CCN(c3ccc(F)cc3)CC2)cc1 gave a selectivity ratio of 0.7.
Work on O=C(CCN1CCN(c2ccc(Cl)cc2)CC1)c1ccc(F)c(F)c1 yielded a selectivity ratio of 6.3.
In the case of O=C(CCN1CCN(c2ccc(Cl)cc2)CC1)c1ccc(OC(F)(F)F)cc1, the selectivity ratio is reported as 2.8.

Tested on: not listed separately
Assay: Selectivity index, ratio of IC50 for African green monkey Vero cells to IC50 for Trypanosoma cruzi TINF/CH/1956/Tulahuen DTU 6 epimastigotes
Type: toxicity
Settings: read-out: Ratio IC50
Outline: as §2
Compound O=C(CCN1CCN(c2ccc(C(F)(F)F)cc2)CC1)c1ccc(Cl)c(F)c1 has a selectivity ratio of 1.1.
COc1ccc(C(=O)CCN2CCN(c3ccc(F)cc3)CC2)cc1OC gave a selectivity ratio of 1.7.
For O=C(CCN1CCN(c2ccc([N+](=O)[O-])cc2)CC1)c1ccc(F)c(F)c1, the selectivity ratio was 2.3.
Work on COc1ccc(C(=O)CCN2CCN(Cc3cccc(C)c3)CC2)cc1OC yielded a selectivity ratio of 1.8.
Work on COc1ccc(C(=O)CCN2CCN(Cc3ccccc3)CC2)cc1OC yielded a selectivity ratio of 1.
With Cc1ccc(C(=O)CCN2CCN(c3ccc(F)cc3)CC2)cc1 the selectivity ratio was 2.2.
With O=C(CCN1CCN(c2ccc(Cl)cc2)CC1)c1ccc(F)c(F)c1 the selectivity ratio was 1.9.
Compound O=C(CCN1CCN(c2ccc(Cl)cc2)CC1)c1ccc(OC(F)(F)F)cc1 has a selectivity ratio of 1.5.
